Holding throughout (format): functional, cell-based
For one assay, the system named is A549. Nature of the assay: Cytotoxicity against human A549 cells after 72 hrs by Alamar Blue assay. To be noted: A549, 72 h. Summed up: (§1)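 A549 or HeLa cells in RPMI1640 + 10% FBS at 37 °C, 5% CO2. Seeded 1500 cells/well and left to adhere 2−3 h, then given compound diluted from DMSO stock in media (31.6 nM to 200 μM), in triplicate. After 69 h, Alamar Blue was added for 3 h more; fluorescence read at ex 560/em 590 nm. Doxorubicin and etoposide served as positive controls, untreated wells as negative. IC50 taken from ≥3 independent experiments.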
In general terms: Alamar Blue is a resazurin reagent that responds to reducing activity.

For another assay, the system named is HeLa. Briefly: Cytotoxicity against human HeLa cells after 72 hrs by Alamar Blue assay. Summed up: as §1
Assay [1] can be described thus: Cytotoxicity against human MiaPaCa cells after 72 hrs by Alamar Blue assay. The settings on record: MIA PaCa-2, 72 h. An outline of the steps:
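Mia PaCa-2 in DMEM + 10% FBS at 37 °C, 5% CO2. Seeded 1500 cells/well and left to adhere 2−3 h, then given compound diluted from DMSO stock in media (31.6 nM to 200 μM), in triplicate. After 69 h, Alamar Blue was added for 3 h more; fluorescence read at ex 560/em 590 nm. Doxorubicin and etoposide served as positive controls, untreated wells as negative. IC50 taken from ≥3 independent experiments.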

In another assay the test system is U-937. Nature of the assay: Cytotoxicity against human U937 cells after 72 hrs by Alamar Blue assay. The settings on record: U-937, 72 h. An outline of the steps:
(§2)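 Nonadherent cells in RPMI1640 + 10% FBS at 37 °C, 5% CO2. Compound from DMSO stock was diluted in media (31.6 nM to 200 μM) and plated in triplicate; cells (2000/well) were added afterwards. After 69 h, Alamar Blue was added for 3 h more; fluorescence read at ex 560/em 590 nm. Doxorubicin and etoposide served as positive controls. IC50 taken from ≥3 independent experiments.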

The test system of a further assay is RPMI-8226. Nature of the assay: Cytotoxicity against human RPMI8226 cells after 72 hrs by Alamar Blue assay. To be noted: RPMI-8226, 72 h. An outline of the steps:
as §2

A short description of assay [2]: Cytotoxicity against human MM1R cells after 72 hrs by Alamar Blue assay. The settings on record: MM.1R. An outline of the steps:
as §2

Residues, ends and D or L forms follow the SMILES beside them. *: point of attachment. Boc = CC(C)(C)OC(=O)* A value given as a limit tells only on which side of the number the result lay.

As usually defined, the IC50 is the concentration that gives 50% inhibition. Regarding `CC[C@H](C)[C@H](NC(=O)OC(C)(C)C)C(=O)N1CCC[C@H]1C(=O)N[C@@H](CC(C)C)C(=O)N[C@@H](Cc1c[nH]c2ccccc12)C(=O)N1CCC[C@H]1C(=O)N[C@H](C(=O)N[C@H](C(=O)N1CCC[C@H]1C(=O)OC)[C@@H](C)CC)C(C)C` (Boc-IPLWPVIP-OMe), the IC50 (in the assay with A549; in the assay on HeLa; in assay [1]; with U-937; in the assay with RPMI-8226; in assay [2]) was over 20 µM each time.

In the case of `CC[C@H](C)[C@H](NC(=O)[C@@H](NC(=O)[C@@H]1CCCN1C(=O)OC(C)(C)C)C(C)C)C(=O)N1CCC[C@H]1C(=O)N[C@H](C(=O)N1CCC[C@H]1C(=O)N[C@@H](CC(C)C)C(=O)N[C@@H](Cc1c[nH]c2ccccc12)C(=O)OC)[C@@H](C)CC` (Boc-PVIPIPLW-OMe), the IC50 in the assay with A549 was over 20 µM; in the assay on HeLa it was over 20 µM; in assay [1], 19.1 µM; in the assay on U-937 it was over 20 µM; with RPMI-8226 it was over 20 µM; in assay [2], over 20 µM.

Turning to `CC[C@H](C)[C@@H]1NC(=O)[C@H](C(C)C)NC(=O)[C@@H]2CCCN2C(=O)[C@H](Cc2c[nH]c3ccccc23)NC(=O)[C@H](CC(C)C)NC(=O)[C@@H]2CCCN2C(=O)[C@H]([C@@H](C)CC)NC(=O)[C@@H]2CCCN2C1=O` (cyclo(IPIPLWPV)), the IC50 in the assay with A549 was over 20 µM; with HeLa, 16.9 µM; in assay [1], over 20 µM; in the assay on U-937, 12.4 µM; in the assay on RPMI-8226 it was 4.5 µM; in assay [2], over 11.2 µM.

As for H-IPLWPVIP-OH, the IC50 in the assay on A549 is over 20 µM; in the assay on HeLa it was 18.4 µM; in assay [1] it was over 20 µM; with U-937, over 20 µM; in the assay on RPMI-8226, 16.4 µM; in assay [2], over 20 µM.

On to H-PVIPIPLW-OH, for which the IC50 in the assay with A549 is over 20 µM; with HeLa it was over 20 µM; in assay [1], over 20 µM; in the assay on U-937 it was 9.5 µM; with RPMI-8226, over 20 µM; in assay [2] it was over 20 µM.

For the origin of these results see ChEMBL document CHEMBL4130582, “Total Synthesis of Reniochalistatin E” (J Nat Prod, 2017).
